From the array DNA melting data of Ke et al. (doi:10.1101/2024.01.08.574731)

Tests used:
[1] = folding enthalpy; higher = less favourable; fluorescence melt of hairpins on a sequencing array, two-state fit; settings: sodium 0.088 M
In short: (§1)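 Melting temperature and folding enthalpy were derived from bootstrapped two-state fits. The fitted temperatures were raised by 9.35 °C to agree with UV melts, and four replicates were combined by inverse variance. The underlying data were Cy3 fluorescence images of library hairpins, with annealed Cy3 and quencher oligos, on a sequenced MiSeq flow cell in 50 mM Na-HEPES pH 8.0, 25 mM NaCl, taken in 2.5 °C steps up to 60 °C, normalised to pre-quench Cy3 and to control constructs.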

[2] = melting temperature; fluorescence melt of hairpins on a sequencing array, two-state fit, raised by 9.35 °C to match UV melts; settings: sodium 0.088 M
In short: as §1

Sequence | folding enthalpy [1] | Tm [2]
GATCATTTTTATGATC ((((((....)))))) | -40 kcal/mol | 49.1 °C
GATCCAAACTTGGATC ((((((....)))))) | -39.4 kcal/mol | 53.1 °C
GATCCAAATATGGATC ((((((....)))))) | -34.1 kcal/mol | 49.4 °C
GATCCAACAGTGGATC ((((((....)))))) | -32.1 kcal/mol | 47.1 °C
GATCCAACGTTGGATC ((((((....)))))) | -58.1 kcal/mol | 55.6 °C
GATCCAAGCATGGATC ((((((....)))))) | -41.2 kcal/mol | 51.8 °C
GATCCAAGGTGGATC ((((((...)))))) | -32.6 kcal/mol | 51.1 °C
GATCCAAGTTGGATC ((((((...)))))) | -35.7 kcal/mol | 49.1 °C
GATCCAATACTGGATC ((((((....)))))) | -40 kcal/mol | 48.6 °C
GATCCAATATTGGATC ((((((....)))))) | -41.7 kcal/mol | 52.2 °C
GATCCAATGTTGGATC ((((((....)))))) | -35 kcal/mol | 52.6 °C
GATCCACAAATGGATC ((((((....)))))) | -32.9 kcal/mol | 47.5 °C
GATCCACAACTGGATC ((((((....)))))) | -34.5 kcal/mol | 47 °C
GATCCACAGATGGATC ((((((....)))))) | -38.6 kcal/mol | 49 °C
GATCCACATATGGATC ((((((....)))))) | -41.2 kcal/mol | 50.6 °C
GATCCACATGTGGATC ((((((....)))))) | -41 kcal/mol | 62.1 °C
GATCCACCCCTGGATC ((((((....)))))) | -37.2 kcal/mol | 49.9 °C
GATCCACCGATGGATC ((((((....)))))) | -36.7 kcal/mol | 49.2 °C
GATCCACCGCTGGATC ((((((....)))))) | -39.8 kcal/mol | 50 °C
GATCCACCTATGGATC ((((((....)))))) | -41.4 kcal/mol | 50.1 °C
GATCCACGACTGGATC ((((((....)))))) | -31.4 kcal/mol | 48.8 °C
GATCCACGAGTGGATC ((((((....)))))) | -39.8 kcal/mol | 62.8 °C
GATCCACGGCTGGATC ((((((....)))))) | -39.1 kcal/mol | 50.5 °C
GATCCACGGGTGGATC ((((((....)))))) | -39.6 kcal/mol | 58.8 °C

Sequence | folding enthalpy [1] | Tm [2]
GATCCACGTTTGGATC ((((((....)))))) | -34.6 kcal/mol | 50.5 °C
GATCCACTGATGGATC ((((((....)))))) | -38.5 kcal/mol | 50.4 °C
GATCCACTGTGGATC ((((((...)))))) | -39.4 kcal/mol | 51.6 °C
GATCCACTGTTGGATC ((((((....)))))) | -30.4 kcal/mol | 49.9 °C
GATCCAGACCTGGATC ((((((....)))))) | -44.8 kcal/mol | 54.6 °C
GATCCAGAGTTGGATC ((((((....)))))) | -39.8 kcal/mol | 49.2 °C
GATCCAGATCTGGATC ((((((....)))))) | -48 kcal/mol | 54.3 °C
GATCCAGGATGGATC ((((((...)))))) | -40.5 kcal/mol | 57.8 °C
GATCCAGGGATGGATC ((((((....)))))) | -38.9 kcal/mol | 53.3 °C
GATCCAGGGTGGATC ((((((...)))))) | -31.5 kcal/mol | 49.3 °C
GATCCAGTAATGGATC ((((((....)))))) | -34.2 kcal/mol | 58.7 °C
GATCCAGTACTGGATC ((((((....)))))) | -47.2 kcal/mol | 57.1 °C
GATCCAGTCGTGGATC ((((((....)))))) | -35.9 kcal/mol | 52.8 °C
GATCCAGTTATGGATC ((((((....)))))) | -46.4 kcal/mol | 58.4 °C
GATCCAGTTGTGGATC ((((((....)))))) | -38.6 kcal/mol | 50.4 °C
GATCCAGTTTGGATC ((((((...)))))) | -32.4 kcal/mol | 52.6 °C
GATCCATAAGTGGATC ((((((....)))))) | -39.2 kcal/mol | 51.9 °C
GATCCATACGTGGATC ((((((....)))))) | -51 kcal/mol | 54.5 °C
GATCCATACTTGGATC ((((((....)))))) | -37.3 kcal/mol | 54.4 °C
GATCCATCATGGATC ((((((...)))))) | -32.5 kcal/mol | 52.5 °C
GATCCATCCCTGGATC ((((((....)))))) | -35.4 kcal/mol | 51 °C
GATCCATGATGGATC ((((((...)))))) | -34.2 kcal/mol | 49.6 °C
GATCCATGCTTGGATC ((((((....)))))) | -43.6 kcal/mol | 55.1 °C
GATCCATGGATGGATC ((((((....)))))) | -39.1 kcal/mol | 53 °C

Sequence | folding enthalpy [1] | Tm [2]
GATCCATGTTGGATC ((((((...)))))) | -36.8 kcal/mol | 52 °C
GATCCATGTTTGGATC ((((((....)))))) | -42.8 kcal/mol | 53.8 °C
GATCCATTGGTGGATC ((((((....)))))) | -44.4 kcal/mol | 53 °C
GATCCCACCCGGGATC ((((((....)))))) | -41.1 kcal/mol | 60 °C
GATCCCACCGGGGATC ((((((....)))))) | -32.3 kcal/mol | 63.7 °C
GATCCCACCTGGGATC ((((((....)))))) | -35.6 kcal/mol | 60.1 °C
GATCCCACTAGGGATC ((((((....)))))) | -33.1 kcal/mol | 65.9 °C
GATCCCACTGGGATC ((((((...)))))) | -34.8 kcal/mol | 60.9 °C
GATCCCAGAGGGATC ((((((...)))))) | -34.2 kcal/mol | 68.5 °C
GATCCCAGCCGGGATC ((((((....)))))) | -32.8 kcal/mol | 64.2 °C
GATCCCAGGGGGGATC ((((((....)))))) | -32.3 kcal/mol | 59.2 °C
GATCCCAGTAGGGATC ((((((....)))))) | -35 kcal/mol | 66 °C
GATCCCAGTCGGGATC ((((((....)))))) | -33.4 kcal/mol | 61.3 °C
GATCCCAGTTGGGATC ((((((....)))))) | -42 kcal/mol | 61.2 °C
GATCCCATACGGGATC ((((((....)))))) | -38.5 kcal/mol | 64.6 °C
GATCCCATTGGGATC ((((((...)))))) | -31.9 kcal/mol | 65.5 °C
GATCCCATTGGGGATC ((((((....)))))) | -38.2 kcal/mol | 62.1 °C
GATCCCCACGGGATC ((((((...)))))) | -34.9 kcal/mol | 63.4 °C
GATCCCCATCGGGATC ((((((....)))))) | -35.4 kcal/mol | 58.2 °C
GATCCCCCAGGGATC ((((((...)))))) | -33.9 kcal/mol | 63.8 °C
GATCCCCCAGGGGATC ((((((....)))))) | -36.4 kcal/mol | 65.2 °C
GATCCCCCCGGGGATC ((((((....)))))) | -39.7 kcal/mol | 65.9 °C
GATCCCCCGGGGGATC ((((((....)))))) | -41.4 kcal/mol | 66 °C
GATCCCCGAGGGGATC ((((((....)))))) | -37.2 kcal/mol | 68.5 °C

Sequence | folding enthalpy [1] | Tm [2]
GATCCCCGCGGGGATC ((((((....)))))) | -38.8 kcal/mol | 67.4 °C
GATCCCCGGGGGGATC ((((((....)))))) | -29.9 kcal/mol | 66.6 °C
GATCCCCGTGGGATC ((((((...)))))) | -27.8 kcal/mol | 65.2 °C
GATCCCCTAGGGATC ((((((...)))))) | -38.4 kcal/mol | 64.4 °C
GATCCCCTGAGGGATC ((((((....)))))) | -31.8 kcal/mol | 61.9 °C
GATCCCCTTAGGGATC ((((((....)))))) | -45 kcal/mol | 63.2 °C
GATCCCCTTCGGGATC ((((((....)))))) | -39.9 kcal/mol | 58.7 °C
GATCCCCTTTGGGATC ((((((....)))))) | -33.9 kcal/mol | 61 °C
GATCCCGAAAGGGGATC ((((((....))).))) | -31.4 kcal/mol | 57.8 °C
GATCCCGAAAGGGTCATC ((((((....)))..))) | -12.1 kcal/mol | 42.8 °C
GATCCCGAAAGGGTGATC ((((((....)))..))) | -16.1 kcal/mol | 39.8 °C
GATCCCGAAGGGGATC ((((((....)))))) | -19.7 kcal/mol | 65.5 °C
GATCCCGAGCGGGATC ((((((....)))))) | -40.5 kcal/mol | 61.6 °C
GATCCCGAGTGGGATC ((((((....)))))) | -33.7 kcal/mol | 61.1 °C
GATCCCGATCGGGATC ((((((....)))))) | -50.5 kcal/mol | 62.3 °C
GATCCCGATGGGATC ((((((...)))))) | -36.5 kcal/mol | 61.3 °C
GATCCCGCCGGGGATC ((((((....)))))) | -37.7 kcal/mol | 63.1 °C
GATCCCGGAAACGGGACC (.(((((....))))).) | -11 kcal/mol | 46.7 °C
GATCCCGGTGGGGATC ((((((....)))))) | -40.2 kcal/mol | 59.3 °C
GATCCCGTAGGGGATC ((((((....)))))) | -23.4 kcal/mol | 62.9 °C
GATCCCGTGTGGGATC ((((((....)))))) | -33.9 kcal/mol | 63.9 °C
GATCCCGTTGGGGATC ((((((....)))))) | -42.4 kcal/mol | 64.7 °C
GATCCCTAAGGGATC ((((((...)))))) | -38.4 kcal/mol | 60.2 °C
GATCCCTACGGGGATC ((((((....)))))) | -39.4 kcal/mol | 62.1 °C
